# Published values from different studies.
# Lines come from different studies, so protocols differ. pIC50: −log10 of the molar value.
# MAL12: Alpha-glucosidase MAL12 (MAL12, Saccharomyces cerevisiae S288c, UniProt P53341)
Compound,target,test,setting,pIC50
Nc1ncnc2c1ncn2[C@@H]1O[C@H](CO)[C@@H](O)[C@H]1O,"Solute carrier family 22 member 6 (SLC22A6, Homo sapiens, UniProt Q4U2R8)","transporter uptake, inhibitor, radiometric",oocytes,< 3.00
Cc1ccc2[nH]c(=O)c(CNC3CCCCC3)cc2c1,"Alpha-1A adrenergic receptor (ADRA1A, Homo sapiens, UniProt P35348, I178V/M292L)","calcium signal, antagonist",,5.79
C[C@@H]1O[C@@H](O[C@H]2[C@H](O[C@H]3CC[C@@]4(C)[C@@H](CC[C@]5(C)[C@@H]4CC=C4[C@@H]6CC(C)(C)CC[C@]6(C(=O)O[C@@H]6O[C@H](CO[C@@H]7O[C@H](CO)[C@@H](O)[C@H](O)[C@H]7O)[C@@H](O)[C@H](O)[C@H]6O)CC[C@]45C)[C@]3(C)CO)OC[C@H](O)[C@@H]2O)[C@H](O)[C@H](O)[C@H]1O,MAL12,"enzyme activity, inhibitor",,5.76
NC(=S)N/N=C/c1cc2ccccc2nc1SCc1cn(CC(=O)Nc2ccccc2)nn1,MAL12,"enzyme activity, inhibitor",,3.42
CCOC(=O)[C@H]1O[C@@H]1C(=O)N[C@@H](CC(C)C)C(=O)NCCC(C)C,"Cathepsin S (CTSS, Homo sapiens, UniProt P25774)","enzyme activity, inhibitor, fluorescence",,4.72
C[C@@H](OC(C)(C)C)[C@H](NC(=O)OCc1ccccc1)C(=O)N[C@@H](CC1CCCCC1)C(=O)NN(CCC(N)=O)C(=O)C(Cl)Cl,"Replicase polyprotein 1ab, main protease (rep, Severe acute respiratory syndrome coronavirus 2, UniProt P0DTD1)","enzyme activity, inhibitor",with preincubation,7.17
CC1(C)CC[C@]2(C(=O)O)CC[C@]3(C)C(=CC[C@@H]4[C@@]5(C)CC[C@H](O[C@@H]6O[C@H](C(=O)O)[C@@H](O)[C@H](O)[C@H]6O)C(C)(C)[C@@H]5CC[C@]43C)[C@@H]2C1,MAL12,"enzyme activity, inhibitor",,6.16
Cc1cc([N+](=O)[O-])ccc1NC(=O)Cn1cc(CSc2nc3ccccc3cc2/C=N/NC(N)=S)nn1,MAL12,"enzyme activity, inhibitor",,3.51
CC(=O)OC[C@H]1O[C@@H](OC[C@H]2O[C@@H](OC(=O)[C@]34CCC(C)(C)C[C@H]3C3=CC[C@@H]5[C@@]6(C)CC[C@H](O[C@@H]7OC[C@H](O)[C@H](O)[C@H]7O[C@@H]7O[C@H](CO)[C@@H](O)[C@H](O)[C@H]7O)C(C)(C)[C@@H]6CC[C@@]5(C)[C@]3(C)CC4)[C@H](O)[C@@H](O)[C@@H]2O)[C@H](O)[C@@H](O)[C@@H]1O[C@@H]1O[C@@H](C)[C@H](O)[C@@H](O)[C@H]1O,MAL12,"enzyme activity, inhibitor",,6.12
NC(=S)N/N=C/c1cc2ccccc2nc1SCc1cn(CC(=O)Nc2ccc([N+](=O)[O-])cc2)nn1,MAL12,"enzyme activity, inhibitor",,3.25
CC1(CN)CCN(c2cnc3c(Sc4ccncc4Cl)n[nH]c3n2)CC1,"Tyrosine-protein phosphatase non-receptor type 1 (PTPN1, Homo sapiens, UniProt P18031)","enzyme activity, inhibitor",,< 4.00
Cc1ccc2oc(=O)cc(NCCO)c2c1,"Alpha-1A adrenergic receptor (ADRA1A, Homo sapiens, UniProt P35348, I178V)","calcium signal, antagonist",,3.48
C[C@@H]1O[C@@H](O[C@H]2[C@H](O[C@H]3CC[C@@]4(C)[C@@H](CC[C@]5(C)[C@@H]4CC=C4[C@@H]6CC(C)(C)CC[C@]6(C(=O)O[C@@H]6O[C@H](CO[C@@H]7O[C@H](CO)[C@@H](O[C@@H]8O[C@@H](C)[C@H](O)[C@@H](O)[C@H]8O)[C@H](O)[C@H]7O)[C@@H](O)[C@H](O)[C@H]6O)CC[C@]45C)[C@]3(C)CO)OC[C@H](O)[C@@H]2O)[C@H](O)[C@H](O)[C@H]1O,MAL12,"enzyme activity, inhibitor",,5.75
COc1cc(C(c2c(O)c3ccccc3oc2=O)c2c(O)c3ccccc3oc2=O)ccc1OCc1cn(CC(=O)Nc2ccccc2C)nn1,MAL12,"enzyme activity, inhibitor, absorbance",,4.30
C[C@@H]1O[C@@H](O[C@H]2[C@H](O)[C@@H](O)[C@H](OC[C@H]3O[C@@H](OC(=O)[C@]45CCC(C)(C)C[C@H]4C4=CC[C@@H]6[C@@]7(C)CC[C@H](O[C@@H]8OC[C@H](O)[C@H](O)[C@H]8O)C(C)(C)[C@@H]7CC[C@@]6(C)[C@]4(C)CC5)[C@H](O)[C@@H](O)[C@@H]3O)O[C@@H]2CO)[C@H](O)[C@H](O)[C@H]1O,MAL12,"enzyme activity, inhibitor",,6.05
Cc1ccc(NC(=O)Cn2cc(CSc3nc4ccccc4cc3/C=N/NC(N)=S)nn2)cc1,MAL12,"enzyme activity, inhibitor",,3.31
COc1cc(C(c2c(O)c3ccccc3oc2=O)c2c(O)c3ccccc3oc2=O)ccc1OCc1cn(CC(=O)Nc2cccc(Cl)c2)nn1,MAL12,"enzyme activity, inhibitor, absorbance",,4.07
Cc1cccc(NC(=O)Cn2cc(CSc3nc4ccccc4cc3/C=N/NC(N)=S)nn2)c1,MAL12,"enzyme activity, inhibitor",,3.61
COc1cc(C(c2c(O)c3ccccc3oc2=O)c2c(O)c3ccccc3oc2=O)ccc1OCc1cn(CC(=O)Nc2ccc(Br)cc2)nn1,MAL12,"enzyme activity, inhibitor, absorbance",,4.09
NC(=S)N/N=C/c1cc2ccccc2nc1SCc1cn(CC(=O)Nc2cccc([N+](=O)[O-])c2)nn1,MAL12,"enzyme activity, inhibitor",,3.66
COc1cc(C(c2c(O)c3ccccc3oc2=O)c2c(O)c3ccccc3oc2=O)ccc1OCc1cn(CC(=O)Nc2ccc(C)cc2)nn1,MAL12,"enzyme activity, inhibitor, absorbance",,4.39
